In ChEMBL document CHEMBL1140748, “Synthesis and biological evaluation of novel 2,4-diaminoquinazoline derivatives as SMN2 promoter activators for the potential treatment of spinal muscular atrophy” (J Med Chem, 2008):
Values after ≈ are worked out from the molar mass of the structure shown.

How the values were obtained:
Fibroblast [1] = experiment: Increase in number of Cajal bodies containing SMN2 protein in human fibroblasts from spinal muscular atrophy patient at 100 nM after 5 days relative to control; format: functional
Mus musculus [2] = experiment: AUC (last) in NMRI mouse brain at 2 mg/kg, iv; format: ADME, organism-based; parameters: time 0 - last, dose 2 mg/kg, route intravenous; settings: in vivo
Summary of the method: (§1)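 Mice given a single iv dose of 2 mg/kg in 30% solutol. Parent compound measured in plasma and brain by LC/MS/MS. PK parameters (AUClast, predicted clearance, Vss, t1/2, MRT) were derived from the concentration–time profile and reported with SD.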

CYP3A4 = CYP3A4 (Homo sapiens, UniProt P08684); experiment: Inhibition of CYP3A4 at 10 uM; format: ADME
[3] = Cmax in NMRI mouse plasma at 10 mg/kg, po; format: ADME, organism-based; parameters: dose 10 mg/kg, route oral
[4] = AUC (0 to infinity ) in NMRI mouse plasma at 10 mg/kg, po; format: ADME, organism-based; parameters: time infinity, dose 10 mg/kg, route oral
CYP1A2 = molecular target: T1, CYP1A2 (Homo sapiens, UniProt P05177); experiment: Inhibition of CYP1A2 at 10 uM; format: ADME
T1 sequence (P05177 whole entry): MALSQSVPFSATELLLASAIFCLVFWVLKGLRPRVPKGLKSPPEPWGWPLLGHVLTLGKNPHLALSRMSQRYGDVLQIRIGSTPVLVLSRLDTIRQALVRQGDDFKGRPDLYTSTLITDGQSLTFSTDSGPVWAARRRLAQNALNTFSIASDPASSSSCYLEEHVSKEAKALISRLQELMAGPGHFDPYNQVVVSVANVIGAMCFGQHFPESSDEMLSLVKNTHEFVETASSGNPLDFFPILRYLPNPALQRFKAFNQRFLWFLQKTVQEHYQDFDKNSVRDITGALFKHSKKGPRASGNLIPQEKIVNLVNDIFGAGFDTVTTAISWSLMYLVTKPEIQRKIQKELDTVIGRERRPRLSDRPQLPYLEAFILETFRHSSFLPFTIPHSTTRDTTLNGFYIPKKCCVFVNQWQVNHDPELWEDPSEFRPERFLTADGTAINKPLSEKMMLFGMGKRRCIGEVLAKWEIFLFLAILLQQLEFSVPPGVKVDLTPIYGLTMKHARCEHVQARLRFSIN

[5] = Activation of SMN2 promoter in mouse NSC34 cells assessed as induction of beta-lactamase activity; format: functional, cell-based; settings: Mus musculus, NSC-34
[6] = AUC (last) in NMRI mouse plasma at 10 mg/kg, po; format: ADME, organism-based; parameters: time 0 - last, dose 10 mg/kg, route oral
[7] = Clearance in NMRI mouse plasma at 2 mg/kg, iv; format: ADME, organism-based; parameters: dose 2 mg/kg, route intravenous; summary of the method: as §1
[8] = Mean residence time (0 to infinity) in NMRI mouse brain at 2 mg/kg, iv; format: ADME, organism-based; parameters: dose 2 mg/kg, route intravenous; summary of the method: as §1
[9] = Drug level in NMRI mouse plasma at 2 mg/kg, iv after 15 mins; format: ADME, organism-based; parameters: dose 2 mg/kg, route intravenous
Summary of the method: (§2)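 Single iv dose of 2 mg/kg in 30% solutol to mice. Plasma and brain sampled at 15 min and 2 h postdose, n = 4 mice per time point. Parent compound quantified by LC/MS/MS; brain levels given as ng/g and plasma as ng/mL.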

[10] = Volume of distribution at steady state in NMRI mouse plasma at 2 mg/kg, iv; format: ADME, organism-based; parameters: dose 2 mg/kg, route intravenous; settings: read-out: Vdss; summary of the method: as §1
[11] = Cmax in NMRI mouse brain at 10 mg/kg, po; format: ADME, organism-based; parameters: dose 10 mg/kg, route oral
Dihydrofolate reductase = molecular target: T2, Dihydrofolate reductase (Homo sapiens, UniProt P00374); experiment: Inhibition of human recombinant DHFR
T2 sequence (P00374 whole entry): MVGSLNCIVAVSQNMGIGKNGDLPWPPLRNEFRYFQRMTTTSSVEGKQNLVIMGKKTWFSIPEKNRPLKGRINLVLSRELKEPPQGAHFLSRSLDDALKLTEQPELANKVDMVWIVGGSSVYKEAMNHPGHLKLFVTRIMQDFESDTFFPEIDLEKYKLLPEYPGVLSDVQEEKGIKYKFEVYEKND

Mus musculus [12] = experiment: AUC (last) in NMRI mouse brain at 10 mg/kg, po; format: ADME, organism-based; parameters: time 0 - last, dose 10 mg/kg, route oral; settings: in vivo
[13] = Drug level in NMRI mouse plasma at 2 mg/kg, iv after 120 mins; format: ADME, organism-based; parameters: dose 2 mg/kg, route intravenous; summary of the method: as §2
[14] = Drug level in NMRI mouse brain at 2 mg/kg, iv after 15 mins; format: ADME, organism-based; parameters: dose 2 mg/kg, route intravenous; settings: read-out: Drug uptake; summary of the method: as §2
[15] = Drug level in NMRI mouse brain at 2 mg/kg, iv after 120 mins; format: ADME, organism-based; parameters: dose 2 mg/kg, route intravenous; settings: read-out: Drug uptake; summary of the method: as §2
Fibroblast [16] = experiment: Increase in number of cells with Cajal bodies containing SMN2 protein in human fibroblasts from spinal muscular atrophy patient at 100 nM after 5 days relative to control; format: functional, cell-based
[17] = Activation of SMN2 promoter in mouse NSC34 cells assessed as induction of beta-lactamase activity relative to nonactivated cells; format: functional
CYP2C9 = CYP2C9 (Homo sapiens, UniProt P11712); experiment: Inhibition of CYP2C9 at 10 uM; format: ADME
Mus musculus [18] = experiment: AUC (0 to infinity ) in NMRI mouse brain at 10 mg/kg, po; format: ADME, organism-based; parameters: time infinity, dose 10 mg/kg, route oral; settings: in vivo
[19] = Half life in NMRI mouse brain at 10 mg/kg, po; format: ADME, organism-based; parameters: dose 10 mg/kg, route oral
[20] = Increase in SMN2 mRNA expression in mouse NSC34 cells at 500 nM relative to control; format: functional
Summary of the method: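 NSC-34 mouse motor neuron hybrid cells were treated for 18 h with compound in DMSO at final 500 nM or 50 nM (0.5% DMSO final), with 100 nM TSA as reference. Total RNA was then isolated and reverse-transcribed, and mouse SMN mRNA was measured by TaqMan qPCR in triplicate. Values were normalized to β-actin and expressed as 2^(-ΔCT), with Student's t test.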

Fibroblast [21] = experiment: Increase in SMN2 mRNA expression in human fibroblasts from spinal muscular atrophy patient; format: functional, cell-based
Cytochrome P450 2D6 = Cytochrome P450 2D6 (Homo sapiens, UniProt P10635); experiment: Inhibition of human CYP2D6; format: ADME
[22] = Solubility in water; format: physicochemical
[23] = Half life in NMRI mouse brain at 2 mg/kg, iv; format: ADME, organism-based; parameters: dose 2 mg/kg, route intravenous; summary of the method: as §1
[24] = AUC (last) in NMRI mouse plasma at 2 mg/kg, iv; format: ADME, organism-based; parameters: time 0 - last, dose 2 mg/kg, route intravenous; summary of the method: as §1
[25] = Mean residence time (0 to infinity) in NMRI mouse brain at 10 mg/kg, po; format: ADME, organism-based; parameters: dose 10 mg/kg, route oral
CYP2C19 = CYP2C19 (Homo sapiens, UniProt P33261); experiment: Inhibition of CYP2C19 at 10 uM; format: ADME
CYP2C19, sequence (P33261 whole entry): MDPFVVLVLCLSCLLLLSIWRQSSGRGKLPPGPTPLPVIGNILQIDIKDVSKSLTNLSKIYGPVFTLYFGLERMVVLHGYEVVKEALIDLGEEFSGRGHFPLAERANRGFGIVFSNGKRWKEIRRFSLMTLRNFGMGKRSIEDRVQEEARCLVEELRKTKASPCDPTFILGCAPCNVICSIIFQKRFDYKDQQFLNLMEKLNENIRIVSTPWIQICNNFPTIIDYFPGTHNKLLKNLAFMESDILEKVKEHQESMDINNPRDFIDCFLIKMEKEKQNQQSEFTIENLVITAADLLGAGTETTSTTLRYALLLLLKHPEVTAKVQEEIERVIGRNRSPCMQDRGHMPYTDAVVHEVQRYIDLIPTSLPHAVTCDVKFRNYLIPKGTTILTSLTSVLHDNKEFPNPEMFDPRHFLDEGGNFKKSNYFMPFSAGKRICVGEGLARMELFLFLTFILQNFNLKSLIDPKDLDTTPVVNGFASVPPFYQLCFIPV

CYP3A4, sequence (P08684 whole entry): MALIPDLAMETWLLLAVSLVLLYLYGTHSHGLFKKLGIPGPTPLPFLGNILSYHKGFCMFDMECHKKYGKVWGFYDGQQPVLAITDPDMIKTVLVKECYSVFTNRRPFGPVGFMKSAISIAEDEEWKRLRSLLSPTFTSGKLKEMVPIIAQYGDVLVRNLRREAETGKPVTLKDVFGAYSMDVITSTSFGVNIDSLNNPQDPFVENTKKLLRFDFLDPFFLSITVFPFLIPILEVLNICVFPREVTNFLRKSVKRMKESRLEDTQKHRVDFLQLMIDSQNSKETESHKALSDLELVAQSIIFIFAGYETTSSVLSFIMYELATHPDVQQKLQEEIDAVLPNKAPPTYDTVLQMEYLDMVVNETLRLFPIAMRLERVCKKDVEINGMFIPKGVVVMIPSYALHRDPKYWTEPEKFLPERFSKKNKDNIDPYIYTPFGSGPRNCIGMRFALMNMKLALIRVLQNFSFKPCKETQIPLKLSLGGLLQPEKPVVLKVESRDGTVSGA
CYP2C9, sequence (P11712 whole entry): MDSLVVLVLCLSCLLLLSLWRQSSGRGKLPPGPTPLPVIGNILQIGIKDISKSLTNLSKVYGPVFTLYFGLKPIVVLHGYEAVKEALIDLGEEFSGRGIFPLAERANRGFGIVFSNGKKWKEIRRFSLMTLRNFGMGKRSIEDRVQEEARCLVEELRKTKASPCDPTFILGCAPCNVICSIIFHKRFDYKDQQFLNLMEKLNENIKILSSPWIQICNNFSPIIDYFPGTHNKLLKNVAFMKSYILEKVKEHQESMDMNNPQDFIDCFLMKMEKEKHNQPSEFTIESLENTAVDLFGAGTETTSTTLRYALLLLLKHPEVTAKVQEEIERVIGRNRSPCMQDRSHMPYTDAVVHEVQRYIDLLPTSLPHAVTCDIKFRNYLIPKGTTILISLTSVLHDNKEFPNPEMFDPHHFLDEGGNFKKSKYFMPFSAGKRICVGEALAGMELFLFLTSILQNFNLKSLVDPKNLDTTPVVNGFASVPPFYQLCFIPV
Cytochrome P450 2D6, sequence (P10635 whole entry): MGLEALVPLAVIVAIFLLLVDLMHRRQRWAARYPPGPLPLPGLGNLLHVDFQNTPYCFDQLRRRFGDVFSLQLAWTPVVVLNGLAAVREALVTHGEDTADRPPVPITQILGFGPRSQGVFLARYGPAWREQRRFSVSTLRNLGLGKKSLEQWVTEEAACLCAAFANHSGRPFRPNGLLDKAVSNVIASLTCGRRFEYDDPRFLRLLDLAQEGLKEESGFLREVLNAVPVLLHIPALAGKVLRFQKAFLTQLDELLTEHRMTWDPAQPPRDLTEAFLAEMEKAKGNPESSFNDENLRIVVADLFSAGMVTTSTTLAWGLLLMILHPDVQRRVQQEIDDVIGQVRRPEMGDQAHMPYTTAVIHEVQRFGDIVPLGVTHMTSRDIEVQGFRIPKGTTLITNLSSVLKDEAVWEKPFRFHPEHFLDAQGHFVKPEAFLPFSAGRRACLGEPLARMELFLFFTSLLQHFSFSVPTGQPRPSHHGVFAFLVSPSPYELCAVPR

**Q.** For `Nc1nc(N)c2c(OCC3CCN(Cc4ccccc4F)CC3)cccc2n1`, which Fold change (Fibroblast [1]) is on record?
**A.** 5.5

**Q.** And the AUC (Mus musculus [2])?
**A.** 15724 ng·h/g

**Q.** What about the inhibition at 10 µM (CYP3A4) of the same molecule?
**A.** < 50%

**Q.** What about the Cmax [3] of the same molecule?
**A.** 110 ng/mL

**Q.** What about the AUC(0-inf) [4] of the same molecule?
**A.** 10900 ng·h/mL

**Q.** And the inhibition at 10 µM (CYP1A2)?
**A.** < 50%

**Q.** And the EC50 [5]?
**A.** 0.004 µM

**Q.** And the AUC(0-t) [6]?
**A.** 2670 ng·h/mL

**Q.** What about the clearance [7] of the same molecule?
**A.** 1.4 mL/min/kg

**Q.** And the MRT inf [8]?
**A.** 22.8 h

**Q.** And the concentration at 0.25 h [9]?
**A.** 38 ng/mL

**Q.** And the Vd [10]?
**A.** 38.1 L/kg

**Q.** And the Cmax [11]?
**A.** 765 ng/g

**Q.** And the IC50 (Dihydrofolate reductase)?
**A.** > 125 µM

**Q.** What about the AUC (Mus musculus [12]) of the same molecule?
**A.** 15485 ng·h/g

**Q.** What about the concentration at 2 h [13] of the same molecule?
**A.** 21 ng/mL

**Q.** And the concentration at 0.25 h [14]?
**A.** 1420 ng/g

**Q.** And the concentration at 2 h [15]?
**A.** 1130 ng/g

**Q.** What about the Activity (Fibroblast [16]) of the same molecule?
**A.** Dose-dependent effect

**Q.** And the Activity [17]?
**A.** 2.4

**Q.** What about the inhibition at 10 µM (CYP2C9) of the same molecule?
**A.** < 50%

**Q.** What about the AUC (Mus musculus [18]) of the same molecule?
**A.** 18910 ng·h/g

**Q.** And the half-life [19]?
**A.** 18.8 h

**Q.** And the Fold change [20]?
**A.** 2

**Q.** What about the Activity (Fibroblast [21]) of the same molecule?
**A.** Dose-dependent effect

**Q.** What about the IC50 (Cytochrome P450 2D6) of the same molecule?
**A.** 9.38 µM

**Q.** And the solubility [22]?
**A.** 41.5 mg/mL (≈ 109 mM)

**Q.** And the half-life [23]?
**A.** 19 h

**Q.** And the AUC(0-t) [24]?
**A.** 2410 ng·h/mL

**Q.** What about the MRT inf [25] of the same molecule?
**A.** 27.3 h

**Q.** And the inhibition at 10 µM (CYP2C19)?
**A.** < 50%
